“And” between values parts separate entries of the source, which are not always exact repeats. Equal values may be shown once.

For assay [1], the system named is Mus musculus. In words: Percent increase in life span was measured in mice intracerebrally implanted leukemia L1210 at 140-30 mg/kg administered intraperitoneally on day 1 only; Toxic. In kind it is functional, organism-based. In a few lines: (§1)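 Mice implanted intracerebrally with an inoculum of 10⁵ L1210 leukemia cells. Compound given intraperitoneally on day 1 only. Read-outs were median day of death, % increase in life span calculated for animals dying, and 45-day survivors over total mice. Tests were run by an external cancer screening group.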

Assay [2] deals with Mus musculus. In words: Percent increase in life span was measured in mice intracerebrally implanted leukemia L1210 at 15 mg/kg administered intraperitoneally on day 1 only. Format: functional. Conditions: L1210, ip, 24 h, route intraperitoneal. In a few lines:
as §1

In assay [3] the test system is Mus musculus. Put plainly: Percent increase in life span was measured in mice intracerebrally implanted leukemia L1210 at 25 mg/kg administered intraperitoneally on day 1 only. In kind it is functional. Conditions: L1210, ip, 24 h, route intraperitoneal. In a few lines: as §1
Assay [4] concerns Mus musculus. In words: Percent increase in life span was measured in mice intracerebrally implanted leukemia L1210 at 30 mg/kg administered intraperitoneally on day 1 only. In kind it is functional. Conditions: L1210, ip, 24 h, route intraperitoneal. In outline:
as §1

The test system of assay [5] is Mus musculus. Put plainly: Percent increase in life span was measured in mice intracerebrally implanted leukemia L1210 at 35 mg/kg administered intraperitoneally on day 1 only. Format: functional. The settings on record: L1210, ip, 24 h, route intraperitoneal. In a few lines:
as §1

The test system of assay [6] is Mus musculus. Put plainly: Activity against TLX-5 lymphoma in mice Percent increase in survival time at 100 mg/kg,. In kind it is functional.
For assay [7], the system named is Mus musculus. In words: Activity against TLX-5 lymphoma in mice Percent increase in survival time at 20 mg/kg,. Format: functional.
In assay [8] the test system is Mus musculus. Put plainly: Activity against TLX-5 lymphoma in mice Percent increase in survival time at 40 mg/kg,. In kind it is functional.
Assay [9] has as its system Mus musculus. Put plainly: Activity against TLX-5 lymphoma in mice Percent increase in survival time at 5 mg/kg,. Format: functional.
Assay [10] concerns Mus musculus. Put plainly: Activity against TLX-5 lymphoma in mice Percent increase in survival time at 80 mg/kg,. In kind it is functional.
The subject of assay [11] is Mus musculus. In words: Percent increase in life span was measured in mice intracerebrally implanted leukemia L1210 at 10 mg/kg administered intraperitoneally on day 1 only. In kind it is functional. The settings on record: L1210, ip, 24 h, route intraperitoneal. In a few lines:
as §1

The subject of assay [12] is Mus musculus. Put plainly: Median day of death was measured in mice intracerebrally implanted leukemia L1210 at 25 mg/kg administered intraperitoneally on day 1. Conditions: route intraperitoneal. Format: functional. In outline: as §1
Assay [13] relates to Mus musculus. In words: Median day of death was measured in mice intracerebrally implanted leukemia L1210 at 30 mg/kg administered intraperitoneally on day 1. Conditions: route intraperitoneal. In kind it is functional. In a few lines: as §1
Assay [14] relates to Mus musculus. In words: Median day of death was measured in mice intracerebrally implanted leukemia L1210 at 35 mg/kg administered intraperitoneally on day 1. Format: functional. Conditions: route intraperitoneal. In a few lines: as §1
In assay [15] the test system is Mus musculus. Put plainly: Median day of death was measured in mice intracerebrally implanted leukemia L1210 at 10 mg/kg administered intraperitoneally on day 1. Format: functional. The settings on record: route intraperitoneal. In a few lines:
as §1

In assay [16] the test system is Mus musculus. Put plainly: Activity against TLX-5 lymphoma in mice Percent increase in survival time at 10 mg/kg,. In kind it is functional.
Assay [17] concerns Mus musculus. Put plainly: Median day of death was measured in mice intracerebrally implanted leukemia L1210 at 15 mg/kg administered intraperitoneally on day 1. In kind it is functional. Conditions: route intraperitoneal. In a few lines:
as §1

The test system of assay [18] is Mus musculus. In words: Percent increase in life span was measured in mice intracerebrally implanted leukemia L1210 at 40 mg/kg administered intraperitoneally on day 1 only. In kind it is functional. Conditions: L1210, ip, 24 h, route intraperitoneal. In outline:
as §1

Assay [19] relates to Mus musculus. In words: Percent increase in life span was measured in mice intracerebrally implanted leukemia L1210 at 50 mg/kg administered intraperitoneally on day 1 only. Format: functional. Conditions: L1210, ip, 24 h, route intraperitoneal. In outline:
as §1

Assay [20] has as its system Mus musculus. In words: Percent increase in life span was measured in mice intracerebrally implanted leukemia L1210 at 60 mg/kg administered intraperitoneally on day 1 only. Format: functional. Conditions: route intraperitoneal. In a few lines: as §1
Assay [21] relates to Mus musculus. Put plainly: (§2) Percent increase in life span was measured in mice intracerebrally implanted leukemia L1210 at 80 mg/kg administered intraperitoneally on day 1 only. In kind it is functional. Conditions: L1210, ip, 24 h, route intraperitoneal. In outline: as §1
Assay [22] concerns Mus musculus. Described as §2. In kind it is functional. The settings on record: L1210, ip, 24 h, route intraperitoneal. In a few lines:
as §1
The source holds these as a separate data set.

In assay [23] the test system is Mus musculus. Put plainly: Median day of death was measured in mice intracerebrally implanted leukemia L1210 at 40 mg/kg administered intraperitoneally on day 1. In kind it is functional. Conditions: route intraperitoneal. In a few lines:
as §1

Assay [24] relates to Mus musculus. In words: Median day of death was measured in mice intracerebrally implanted leukemia L1210 at 60 mg/kg administered intraperitoneally on day 1. Format: functional. Conditions: route intraperitoneal. In outline: as §1
The subject of assay [25] is Mus musculus. In words: Median day of death was measured in mice intracerebrally implanted leukemia L1210 at 80 mg/kg administered intraperitoneally on day 1. The settings on record: route intraperitoneal. Format: functional. In a few lines:
as §1

Assay [26] deals with Mus musculus. Put plainly: survivors / total number of mice intracerebrally implanted leukemia L1210 at 30 mg/kg administered intraperitoneally on day 1 only. 4-5 day; 1/9. Format: functional. The settings on record: route intraperitoneal. In a few lines: as §1
The test system of assay [27] is Mus musculus. In words: survivors / total number of mice intracerebrally implanted leukemia L1210 at 30 mg/kg administered intraperitoneally on day 1 only. 4-5 day; 8/10. In kind it is functional. Conditions: route intraperitoneal. In outline: as §1
The subject of assay [28] is Mus musculus. Put plainly: survivors / total number of mice intracerebrally implanted leukemia L1210 at 40 mg/kg administered intraperitoneally on day 1 only. 4-5 day; 8/9. In kind it is functional. The settings on record: route intraperitoneal. In outline:
as §1

In assay [29] the test system is Mus musculus. Put plainly: survivors / total number of mice intracerebrally implanted leukemia L1210 at 40 mg/kg administered intraperitoneally on day 1 only. 4-5 day; 10/10. Format: functional. Conditions: route intraperitoneal. In outline: as §1
Assay [30] deals with Mus musculus. In words: survivors / total number of mice intracerebrally implanted leukemia L1210 at 50 mg/kg administered intraperitoneally on day 1 only. 4-5 day; 8/9. Format: functional. Conditions: route intraperitoneal. In outline:
as §1

The test system of assay [31] is Mus musculus. Put plainly: survivors / total number of mice intracerebrally implanted leukemia L1210 at 50 mg/kg administered intraperitoneally on day 1 only. 4-5 day; 8/10. In kind it is functional. The settings on record: route intraperitoneal. In a few lines:
as §1

For assay [32], the system named is Mus musculus. Put plainly: survivors / total number of mice intracerebrally implanted leukemia L1210 at 60 mg/kg administered intraperitoneally on day 1 only. 4-5 day; 9/10. Format: functional. The settings on record: route intraperitoneal. In a few lines: as §1
Assay [33] has as its system Mus musculus. In words: survivors / total number of mice intracerebrally implanted leukemia L1210 at 60 mg/kg administered intraperitoneally on day 1 only. 4-5 day; 8/10. Format: functional. Conditions: route intraperitoneal. In a few lines:
as §1

Assay [34] concerns Mus musculus. Put plainly: survivors / total number of mice intracerebrally implanted leukemia L1210 at 80 mg/kg administered intraperitoneally on day 1 only. 4-5 day; 3/8. In kind it is functional. Conditions: route intraperitoneal. In outline: as §1

For the compound `O=NN(CCCl)C(=O)NC1C(F)(F)C(F)(F)C(F)(F)C(F)(F)C1(F)F`, the ILS entry in assay [1] is “Toxic”. The ILS at 15 mg/kg in [2] stood at 0%. Besides, the ILS at 25 mg/kg in assay [3] amounted to 0%. Besides, the ILS at 30 mg/kg in [4] was 0%. In assay [5], the ILS at 35 mg/kg is -13%. Also, the Increase was -57.5% in [6]; -2.2% in assay [7]; 11.6% in assay [8]; 4.2% in assay [9]; -38.3% in assay [10]; 6.3% in [16]. For the same compound, the ILS at 10 mg/kg in [11] came to 0%. Besides, the “Median day of death” value in assay [12] is recorded as 8; in assay [13] it was 8; in assay [14], 7; in assay [15], 8; in assay [17], 8.

In the case of `O=NN(CCCl)C(=O)NC1CCCCC1` [LOMUSTINE], the ILS at 40 mg/kg in assay [18] was 257%. The ILS at 50 mg/kg in [19] was 350%. The ILS in assay [20] was 278% and 185%. The ILS at 80 mg/kg in [21] was 135%; in [22], 42%. The Increase in assay [6] is -36.2%; in [7] it was 95.9%; in assay [8], 189.3%; in [9], 21.2%; in [10], -25.6%; in assay [16], 53.1%. Further, the “Median day of death” value in assay [13] (30 mg/kg) was 37.5 and 15; in assay [23], 25; in assay [24] it was 26.5 and 20; in assay [25], 16.5 and 10. Also, the No. of survivors in [26] was determined as 1; in [27], 8; in assay [28] it was 8; in [29] it was 10; in assay [30], 8; in assay [31], 8. Besides, the No. of survivors in assay [32] came to 9; in assay [33], 8; in assay [34], 3.

Source of the values: ChEMBL document CHEMBL1121559, “Fluorinated analogues of 1-(2-chloroethyl)-3-cyclohexyl-1-nitrosourea: an attempt to control metabolism” (1980).
